Entries after “also recorded” stand apart in the source; their conditions may differ.
Key:
p38γ = target: T1, p38γ (Homo sapiens, UniProt P53778); experiment: ADP-Glo in vitro kinase assay; assay type: biochemical; conditions: for inhibition of p38γ kinase activity (in words): cell-free ADP-Glo, 1 μmol/L and 10 μmol/L, Figure 5c
T1 sequence (P53778 1-367): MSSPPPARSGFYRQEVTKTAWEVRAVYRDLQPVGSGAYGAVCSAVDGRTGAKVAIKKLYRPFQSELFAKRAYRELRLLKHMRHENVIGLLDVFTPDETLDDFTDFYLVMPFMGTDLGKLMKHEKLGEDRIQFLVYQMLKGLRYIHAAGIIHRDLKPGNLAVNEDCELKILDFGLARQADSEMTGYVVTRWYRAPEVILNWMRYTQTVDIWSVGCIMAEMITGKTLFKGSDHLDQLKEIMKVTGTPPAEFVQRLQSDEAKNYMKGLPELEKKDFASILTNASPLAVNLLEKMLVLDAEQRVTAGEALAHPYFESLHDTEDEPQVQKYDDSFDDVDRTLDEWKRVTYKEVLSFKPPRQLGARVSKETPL

Hut78 cells = assay type: cell-based, human; conditions: for reduction of Hut78 cell viability (in words): Figure 5a
CTCL cells = experiment: Cell killing of CTCL cells; assay type: cell-based; conditions: Homo sapiens, read-out: IC50 for cell killing on the CTCL cells
In short: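 Hut78, HH and H9 CTCL cell lines were exposed to varying concentrations of test compound for 72 hours. Viability was read by CellTiterGlo and normalized to DMSO control. IC50 was derived from dose-response data. There were three independent experiments, each averaged from triplicates.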

SMILES | inhibition of p38γ kinase activity (in words) (p38γ) | influence on viability of Hut78 cells (in words) (Hut78 cells; up to approximately 10 μmol/L, 72 hours) | reduction of Hut78 cell viability (in words) (Hut78 cells) | IC50 (p38γ) [µM] | IC50 (CTCL cells) [µM]
Cc1nc(NC(=O)N2CCC[C@H]2C(N)=O)sc1-c1csc(C(C)(C)C)n1 [A66] | no inhibitory kinase activities against p38γ; also recorded: does not inhibit in vitro activity of p38γ | no influence on the viability of Hut78 cells; also recorded: does not affect cell viability |  |  | 
Cn1c(=O)n(-c2ccc(C(C)(C)C#N)cc2)c2c3cc(-c4cnc5ccccc5c4)ccc3ncc21 [BEZ235] | no inhibitory kinase activities against p38γ |  | only modest reduction of cell viability |  | 
CS(=O)(=O)N1CCN(Cc2cc3nc(-c4cccc5[nH]ncc45)nc(N4CCOCC4)c3s2)CC1 [GDC0941] | no inhibitory kinase activities against p38γ |  | only modest reduction of cell viability |  | 
Cc1ccc(=O)n(-c2ccccc2)c1 [pirfenidone] |  |  |  | > 125 | > 125
